Experimental data collected from several papers.
Protocols differ between the studies behind these lines.
Target: Mitogen-activated protein kinase 12 (MAPK12, Homo sapiens, UniProt P53778)
Sequence (P53778 1-367, as in one of the studies): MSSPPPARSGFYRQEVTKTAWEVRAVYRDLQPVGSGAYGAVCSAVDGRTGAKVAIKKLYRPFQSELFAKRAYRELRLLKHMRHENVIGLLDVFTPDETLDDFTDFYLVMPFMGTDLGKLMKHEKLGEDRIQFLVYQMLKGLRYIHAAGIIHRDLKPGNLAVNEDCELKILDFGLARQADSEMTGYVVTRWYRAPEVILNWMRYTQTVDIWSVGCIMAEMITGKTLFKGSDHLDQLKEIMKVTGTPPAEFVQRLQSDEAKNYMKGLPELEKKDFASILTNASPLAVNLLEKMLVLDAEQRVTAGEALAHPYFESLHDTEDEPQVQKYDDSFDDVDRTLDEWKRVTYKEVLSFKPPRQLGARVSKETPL

| SMILES | observed | mode | technique | tested at | endpoint | result |
| --- | --- | --- | --- | --- | --- | --- |
| CC(C)(C)C(=O)c1sc(NC2CCCCC2)nc1N | enzyme activity | inhibitor |  | 10 µM | remaining activity | 89% |
| O=C(NC[C@@H]1[C@H]2CN(C(=O)OCc3cc(C(F)(F)F)cc(C(F)(F)F)c3)C[C@@H]12)c1ccc2[nH]nnc2c1 | cell-free assay |  | competition with immobilised ligand | 1 µM | remaining binding | 100% |
| CC1CCCN1c1nccc(-c2cnn3ncccc23)n1 (stereo not shown) | binding |  |  | 1 µM | remaining binding | 90% |
| O=C(Nc1cnn(-c2csc(C(=O)NC3COC3)c2)c1)Nc1ccccc1Cl | enzyme activity | inhibitor |  | 5 µM | remaining activity | 99.4% |
| Nc1ncnc2occ(-c3ccc(NC(=O)Nc4cc(C(F)(F)F)ccc4F)cc3)c12 | cell-free assay | inhibitor |  | 20 µM | remaining signal | 0.5% |
| Oc1ccc(-c2nc(-c3ccncc3)c(-c3ccc(F)cc3)[nH]2)cc1 | cell-free assay |  |  | 0.5 µM | remaining signal | 102% |
| Cc1ccc(NC(=O)c2ccc(C)c(C(F)(F)F)c2)cc1C#Cc1nn(C2CCC(O)CC2)c2ncnc(N)c12 (stereo not shown) | cell-free assay |  |  | 10 µM | remaining signal | 68% |
| Nc1c(C(=O)NCc2ccc(C(=O)NCCCC3CCCCC3)cc2)cnn1-c1ccccc1 | cell-free assay |  | competition with immobilised ligand | 0.1 µM | remaining binding | 100% |
| Cn1c(=O)n(-c2ccc(C(C)(C)C#N)cc2)c2c3cc(-c4cnc5ccccc5c4)ccc3ncc21 | enzyme activity | inhibitor |  | 10 µM | remaining activity | 101% |
| Cc1ccc(Nc2nccc(N(C)c3ccc4c(C)n(C)nc4c3)n2)cc1S(N)(=O)=O | enzyme activity | inhibitor |  | 10 µM | inhibition | -5% |
| O=C1NC(=O)c2cc(Nc3ccc(F)cc3)c(Nc3ccc(F)cc3)cc21 | cell-free assay |  |  | 0.5 µM | remaining signal | 93.6% |
| COc1cc(Cl)c(C(=O)N[C@@H](CN[C@H]2CC[C@@H](N)CC2)Cc2ccc(C#N)cc2)cc1-c1ccc(CN[C@H](C)c2ccc(C)cc2)o1 | enzyme activity | inhibitor |  | 1 µM | remaining activity | 109% |
| CNC(=O)c1cc(Oc2ccc(NC(=O)Nc3ccc(Cl)c(C(F)(F)F)c3)cc2)ccn1 | cell-free assay |  |  | 0.5 µM | remaining signal | 94.2% |
| Cc1sc(C(=O)NC2COC2)cc1-n1cc(NC(=O)Nc2c(F)cccc2Cl)cn1 | enzyme activity | inhibitor |  | 10 µM | remaining activity | 90.5% |
| C[C@H](c1ccc(F)cc1)N(Cc1cccc(C(=O)O)c1)C(=O)c1cnc2ccccc2c1 | cell-free assay |  | competition with immobilised ligand | 1 µM | remaining binding | 65% |
| CCN(CC)c1ccc(C2=NNC(=O)CC2C)cc1[N+](=O)[O-] (stereo not shown) | enzyme activity | inhibitor |  | 10 µM | remaining activity | 104% |
| COc1cc(Nc2cnc(C#N)c(O[C@H](C)CN(C)C)n2)ncc1-c1cnn(C)c1 | enzyme activity | inhibitor | radiometric | 1 µM | remaining activity | 89% |
| FC(F)c1nc2ccccc2n1-c1nc(N2CCOCC2)nc(N2CCOCC2)n1 | enzyme activity | inhibitor |  | 10 µM | remaining activity | 92% |
| N#CC1(c2ccccn2)CCN(Cc2cc(C(=O)N3CCCC3)c(=O)n3ccccc23)CC1 | cell-free assay |  | competition with immobilised ligand | 1 µM | remaining binding | 100% |
| COc1cc2ncnc(Nc3ccc(Oc4ccccc4)c(C)c3C)c2cc1OC | enzyme activity | inhibitor |  | 1 µM | inhibition | 2% |
| CCOC(=O)c1cc2cc(-c3cc(C(=O)NCc4ccc(C(=O)O)cc4)nn3C)ccc2[nH]1 | cell-free assay |  | competition with immobilised ligand | 0.1 µM | remaining binding | 77% |
| CCN(CC)CCNC(=O)c1c(C)[nH]c(/C=C2\C(=O)Nc3ccc(F)cc32)c1C | enzyme activity | inhibitor |  | 0.3 µM | inhibition | -10% |
| CN1CCN(c2cnc3c(C4CCN(C(=O)c5ccc(OC(F)(F)F)cc5N)CC4)ncnc3c2)CC1 | cell-free assay |  | competition with immobilised ligand | 1 µM | remaining binding | 83% |
| CC(C)(C)c1nc2c(s1)c1nc(N)ncc1c1ccc(NS(=O)(=O)c3c(F)cccc3F)c(F)c12 | enzyme activity | inhibitor | radiometric | 1 µM | remaining activity | 100% |
| CCS(=O)(=O)c1cc2cc(C[C@](O)(CC(C)(C)c3ccc(F)cc3C(N)=O)C(F)(F)F)[nH]c2cn1 | cell-free assay |  | competition with immobilised ligand | 1 µM | remaining binding | 100% |
| Cc1ccc(C(=O)Nc2ccc(CN3CCN(C)CC3)c(C(F)(F)F)c2)cc1C#Cc1cnc2cccnn12 | enzyme activity | inhibitor |  | 23.5 nM | remaining activity | 70% |
| COc1cc(/C=C/C(=O)CC(=O)/C=C/c2ccc(O)c(OC)c2)ccc1O | enzyme activity | inhibitor |  | 1 µM | activity vs control | 101% |
| CS(=O)(=O)c1cc(C2(NC(=O)c3cncc4c3cnn4-c3ccc(F)cc3)CC2)ccn1 | cell-free assay |  | competition with immobilised ligand | 1 µM | remaining binding | 100% |
